Assay results published in ChEMBL document CHEMBL3244005, “Troponoids. 3. Synthesis and antiallergy activity of N-troponyloxamic acid esters” (J Med Chem, 1979).

Experiments:
Cavia porcellus [1] = species on record: Cavia porcellus; assay: Stimulation of guinea pig lung adenylate cyclase activity at 1 x 10^-3 M after 15 mins relative to control
How it was run: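 Guinea pig lung adenyl cyclase preparation, chosen because it carries negligible cyclic nucleotide phosphodiesterase activity. Enzyme activity was read as cyclic AMP formation in the presence of test agent and compared with untreated control.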

Cavia porcellus [2] = species on record: Cavia porcellus; assay: Stimulation of guinea pig lung adenylate cyclase activity at 1 x 10^-4 M after 15 mins relative to control
Rattus norvegicus [3] = assay: Antiallergic activity in Sprague-Dawley CD rat assessed as inhibition of passive anaphylaxis-induced hind paw edema at 100 mg/kg, po relative to control; assay type: functional; settings: for inhibition in vivo at 100 mg/kg: Rattus norvegicus, Sprague-Dawley CD, po
How it was run: (§1)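 Passive anaphylaxis (reaginic antibody) induced in rat hind paw: serum with reaginic antibody injected into left hind paw; antigen given intravenously 24 h later. Paw volume measured by mercury displacement; activity read as inhibition of paw edema versus controls. Test compounds given ip or po. Inhibition of 35% or more considered significant by Student's t test (p < 0.05).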

Rattus norvegicus [4] = assay: Antiallergic activity in Sprague-Dawley CD rat assessed as inhibition of passive anaphylaxis-induced hind paw edema at 30 mg/kg, ip relative to control; assay type: functional; settings: Rattus norvegicus, Sprague-Dawley CD, ip, route intraperitoneal; how it was run: as §1
Rattus norvegicus [5] = assay: Antiallergic activity in Sprague-Dawley CD rat assessed as inhibition of passive anaphylaxis-induced hind paw edema at 30 mg/kg, po relative to control; assay type: functional; settings: for inhibition in vivo at 30 mg/kg: Rattus norvegicus, Sprague-Dawley CD, po; how it was run: as §1
Rattus norvegicus [6] = assay: Antiallergic activity in Sprague-Dawley CD rat assessed as inhibition of passive anaphylaxis-induced hind paw edema at 10 mg/kg, ip relative to control; assay type: functional; settings: Rattus norvegicus, Sprague-Dawley CD, ip, route intraperitoneal; how it was run: as §1
Rattus norvegicus [7] = assay: Antiallergic activity in Sprague-Dawley CD rat assessed as inhibition of passive anaphylaxis-induced hind paw edema at 3 mg/kg, ip relative to control; assay type: functional; design: Activity: scale not given: the % may be the effect or the level left; settings: route intraperitoneal; how it was run: as §1
[8] = Inhibition of beef heart PDE assessed as cyclic AMP level; design: species or system Bos taurus
How it was run: (§2)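 PDE from beef heart or guinea pig lung assayed by earlier-described methods; protein measured by Lowry method. IC50 taken from a plot of percent inhibition vs log inhibitor concentration, as the concentration giving 50% reduction in reaction velocity relative to uninhibited controls.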

Rattus norvegicus [9] = assay: Drug metabolism in po dosed Sprague-Dawley CD rat passive anaphylaxis model assessed as 2-aminotropone level; assay type: ADME, organism-based; settings: in vivo
Rattus norvegicus [10] = assay: Antiallergic activity in Sprague-Dawley CD rat passive anaphylaxis model assessed as hind paw edema volume at 10 mg/kg, po relative to control; assay type: functional; how it was run: as §1
Rattus norvegicus [11] = assay: Antiallergic activity in Sprague-Dawley CD rat passive anaphylaxis model assessed as hind paw edema volume at 10 mg/kg, ip relative to control; assay type: functional; settings: route intraperitoneal; how it was run: as §1
Rattus norvegicus [12] = assay: Antiallergic activity in Sprague-Dawley CD rat assessed as inhibition of passive anaphylaxis-induced hind paw edema at 10 mg/kg, po relative to control; assay type: functional; how it was run: as §1
Rattus norvegicus [13] = assay: Antiallergic activity in Sprague-Dawley CD rat passive anaphylaxis model assessed as hind paw edema volume at 30 mg/kg, po relative to control; assay type: functional; how it was run: as §1
Rattus norvegicus [14] = assay: Antiallergic activity in Sprague-Dawley CD rat passive anaphylaxis model assessed as hind paw edema volume at 3 mg/kg, ip relative to control; assay type: functional; settings: route intraperitoneal; how it was run: as §1
Serum = assay: Drug metabolism in serum of Sprague-Dawley CD rat passive anaphylaxis model at 0.23 mmol/kg, iv; assay type: ADME, cell-free
How it was run: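 Rats given an iv bolus of 0.23 mmol/kg. Serum separated by centrifugation and stored frozen. Drug-derived material in serum quantified over time by UV measurement of 2-aminotropone. For 14C-labelled ester (label in ethyl group or oxalyl carbonyls), radioactivity counted in 0.2 mL serum after tissue-solubiliser digestion and scintillation fluid addition.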

Rattus norvegicus [15] = assay: Antiallergic activity in Sprague-Dawley CD rat assessed as inhibition of passive anaphylaxis-induced hind paw edema at 1 mg/kg, ip relative to control; assay type: functional; settings: route intraperitoneal; how it was run: as §1
Rattus norvegicus [16] = assay: Antiallergic activity in Sprague-Dawley CD rat passive anaphylaxis model assessed as hind paw edema volume at 1 mg/kg, ip relative to control; assay type: functional; settings: route intraperitoneal; how it was run: as §1
Rattus norvegicus [17] = assay: Antiallergic activity in Sprague-Dawley CD rat assessed as inhibition of passive anaphylaxis-induced hind paw edema at 3 mg/kg, po relative to control; assay type: functional; how it was run: as §1
Rattus norvegicus [18] = assay: Antiallergic activity in Sprague-Dawley CD rat passive anaphylaxis model assessed as hind paw edema volume at 3 mg/kg, po relative to control; assay type: functional; how it was run: as §1
[19] = Inhibition of guinea pig lung PDE assessed as cyclic AMP level; design: species or system Cavia porcellus; how it was run: as §2
[20] = Rattus norvegicus, Sprague-Dawley CD, po

Structure (SMILES) | inhibition in vivo at 100 mg/kg (Rattus norvegicus [3]) | inhibition in vivo at 30 mg/kg (Rattus norvegicus [4]) | inhibition in vivo at 30 mg/kg (Rattus norvegicus [5]) | inhibition in vivo at 10 mg/kg (Rattus norvegicus [6]) | also measured
Cn1c(=O)c2[nH]cnc2n(C)c1=O | – | – | – | – | Activity (Cavia porcellus [1]): 5%
O=C(O)C(=O)Nc1cccccc1=O [listing 1 of 2 here] | – | – | – | – | Activity (Cavia porcellus [2]): 2%
CCOC(=O)C(=O)Nc1ccccc(C)c1=O | 34% | 60% | 6% | 40% | –
O=C(O)C(=O)Nc1cccccc1=O [listing 2 of 2 here] | 62% | 77% | – | 89% | Activity (Rattus norvegicus [7]): 35%; IC50 [8]: 4.33 mM; Drug metabolism (Rattus norvegicus [9]): metabolite_detected; Activity (Rattus norvegicus [10]): 1.11 mL; Activity (Rattus norvegicus [11]): 0.12 mL; inhibition (INH) (Rattus norvegicus [5]): 38%; inhibition (INH) (Rattus norvegicus [12]): 38%; Activity (Rattus norvegicus [13]): 0.88 mL; Activity (Rattus norvegicus [14]): 0.75 mL
CCOC(=O)C(=O)Nc1ccccc(OC)c1=O | 56% | 52% | 59% | 24% | –
CCOC(=O)C(=O)Nc1ccccc(Oc2ccccc2)c1=O | 9% | 16% | – | – | –
CCOC(=O)C(=O)Nc1ccccc(-c2ccccc2)c1=O | 0% | 72% | – | 57% | –
CCOC(=O)COC(=O)C(=O)Nc1cccccc1=O | 64% | – | 31% | 69% | –
CC(C)(C)OC(=O)C(=O)Nc1cccccc1=O | 82% | 79% | 47% | – | –
Nc1cccccc1=O | – | – | – | – | Drug metabolism (Serum): metabolite_detected
CCOC(=O)C(=O)Nc1ccc(NC(=O)C(=O)OCC)c(=O)cc1 | 76% | 84% | 61% | 93% | –
CCOC(=O)C(=O)Nc1cccc(OC)cc1=O | 48% | 67% | 45% | 73% | –
NNC(=O)C(=O)Nc1cccccc1=O | 78% | 78% | 41% | 64% | –
CCOC(=O)C(=O)Nc1ccccc(NC)c1=O | – | 83% | 0% | 73% | –
CCOC(=O)C(=O)Nc1ccc(Cl)ccc1=O | 25% | 27% | – | – | –
O=C(O)COC(=O)C(=O)Nc1cccccc1=O | 50% | 93% | 45% | 66% | –
CCOC(=O)C(=O)Nc1c(C)ccccc1=O | 37% | 47% | 4% | – | –

Structure (SMILES) | inhibition in vivo at 100 mg/kg (Rattus norvegicus [3]) | inhibition in vivo at 30 mg/kg (Rattus norvegicus [4]) | inhibition in vivo at 30 mg/kg (Rattus norvegicus [5]) | inhibition in vivo at 10 mg/kg (Rattus norvegicus [6]) | also measured
O=C(O)c1cc(=O)c2c(OCC(O)COc3cccc4oc(C(=O)O)cc(=O)c34)cccc2o1 [CROMOLYN SODIUM] | – | 77% | – | 62% | –
O=C(Nc1cccccc1=O)C(=O)Oc1ccccc1 | 71% | 73% | 31% | 68% | –
COc1cccc2c(=O)c(CO)coc12 | 83% | 98% | 53% | 70% | inhibition in vivo at 3 mg/kg (Rattus norvegicus [7]; Rattus norvegicus, Sprague-Dawley CD, ip): 39%; Activity (Rattus norvegicus [10]): 0.74 mL; inhibition in vivo at 1 mg/kg (Rattus norvegicus [15]): 14%; Activity (Rattus norvegicus [16]): 1 mL; inhibition in vivo at 3 mg/kg (Rattus norvegicus [17]; [20]): 15%; Activity (Rattus norvegicus [18]): 1.13 mL; Activity (Rattus norvegicus [11]): 0.32 mL; inhibition in vivo at 10 mg/kg (Rattus norvegicus [12]; [20]): 44%; Activity (Rattus norvegicus [13]): 0.63 mL; Activity (Rattus norvegicus [14]): 0.68 mL
CCCCCOC(=O)C(=O)Nc1cccccc1=O | – | 57% | 12% | 61% | –
Cn1c(=O)c2nc[nH]c2n(C)c1=O [THEOPHYLLINE] | – | – | – | – | IC50 [8]: 0.515 mM; IC50 [19]: 1.47 mM
NC(CO)(CO)CO.O=C(O)C(=O)Nc1cccccc1=O | – | – | – | – | inhibition (INH) (Rattus norvegicus [3]): 73%; Activity (Rattus norvegicus [10]): 0.88 mL; inhibition (INH) (Rattus norvegicus [17]): 13%; Activity (Rattus norvegicus [18]): 0.83 mL; inhibition (INH) (Rattus norvegicus [5]): 32%; inhibition (INH) (Rattus norvegicus [12]): 7%; Activity (Rattus norvegicus [13]): 0.64 mL
CCOC(=O)C(=O)Nc1cc(OC)cccc1=O | 53% | 8% | 31% | – | –
CC(C)OC(=O)C(=O)Nc1cccccc1=O | 72% | 96% | 63% | 76% | –
CCOC(=O)C(=O)Nc1ccccc(Br)c1=O | 0% | 52% | – | – | –
CCOC(=O)C(=O)Nc1ccccc(N(C)C(=O)C(=O)OCC)c1=O | 0% | 51% | 6% | 26% | –
CCOC(=O)C(=O)Nc1ccc(O)c(=O)cc1 | – | 10% | – | – | –
CCOC(=O)C(=O)Nc1ccccc(O)c1=O | 0% | 61% | – | 5% | –
CCOC(=O)C(=O)Nc1ccccc(N(C)S(=O)(=O)c2ccc(C)cc2)c1=O | 0% | 32% | 3% | – | –
COC(=O)C(=O)Nc1ccc(OC)c(=O)cc1 | – | 36% | – | – | –
CCOC(=O)C(=O)Nc1c(Oc2ccccc2)ccccc1=O | 20% | 0% | – | – | –
CNC[C@H](O)c1ccc(O)c(O)c1 | – | – | – | – | Activity (Cavia porcellus [2]): 84%
